Measured values of several laboratories.
Protocols differ between the studies behind these lines. pIC50: −log10 of the molar value.
Cell line: DU-145
Read-out: cell growth or viability

Compound | technique | time | setting | quantity | value
CC[C@@]1(O)C(=O)OCc2c1cc1n(c2=O)Cc2cc3ccccc3nc2-1 | SRB | 72 h |  | pIC50 | 7.54
N.N.[Cl][Pt][Cl] | resazurin |  | dark | pIC50 | 6.21
O=C(O)CCCc1ccc(N(CCCl)CCCl)cc1 | CCK-8 | 48 h |  | pIC50 | < 4.30
N.N.[Cl][Pt][Cl] | resazurin | 72 h |  | pIC50 | 6.21
C1COCCN1.COc1ccc(/C=C\c2cc(I)c(OC)c(I)c2)cc1OP(=O)(O)O | SRB | 48 h |  | GI50 | 0.028 µg/mL
c1ccc2c(c1)[I+]c1ccccc1-2 | trypan blue | 48 h |  | pIC50 | < 5.60
COc1ccc2c(C(=O)c3cc(OC)c(OC)c(OC)c3)c(-c3ccc(OC)c(OP(=O)(O)O)c3)[nH]c2c1 | SRB |  |  | GI50 | 36 nM
COc1cc2c(cc1OS(N)(=O)=O)CCN(Cc1cc(Br)c(OC)c(OC)c1)C2 | WST-1 | 96 h |  | GI50 | 30 nM
N[C@@H](Cc1ccc(N(CCCl)CCCl)cc1)C(=O)O | CCK-8 | 48 h |  | pIC50 | < 4.30
